Measured values taken from ChEMBL document CHEMBL3864147, “Antioxidant and anti-inflammatory neolignans from the seeds of hawthorn” (Bioorg Med Chem Lett, 2016).
Blank lines part the entries; values can stand above or below the compound they belong to.

Assays:
[1] = Antiinflammatory activity in mouse RAW264.7 cells assessed as inhibition of LPS-induced TNFalpha production after 24 hrs by ELISA; format: functional, cell-based; conditions: RAW264.7, 24 h
Summary of the method: (§1)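 RAW264.7 cells plated at 5 × 10^5/mL, pre-treated with samples at 100, 50, 10 or 1 µM, then stimulated with LPS (100 ng/mL) for 24 h. TNF-α in the medium measured by ELISA kit per manufacturer's instructions and quantified from a standard curve; silybin as positive control.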

[2] = Antioxidant activity assessed as ferric ion reducing activity by measuring Fe2+ levels using fe3+-TPTZ at 750 ug/ml after 30 mins by FRAP assay; format: functional
Summary of the method: (§2)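 FRAP reagent: 300 mM acetate buffer pH 3.6, 10 mM TPTZ in 40 mM HCl, 20 mM FeCl3. Sample (3000, 1500, 750, 375 µg/mL solutions) mixed with reagent, 30 min at 37 °C, absorbance 593 nm. Values expressed as µM Fe2+ from FeSO4 calibration curve (5–450 µM).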

Mus musculus = species: Mus musculus; experiment: Cytotoxicity against mouse RAW264.7 cells assessed as effect on cell viability at 100 uM preincubated for 1 hr followed by LPS stimulation measured after 24 hrs by MTT assay; format: toxicity, cell-based; conditions: raw264.7, 24 h
Summary of the method: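 RAW264.7 cells in DMEM with 10% FBS and penicillin/streptomycin at 37 °C, 5% CO2, seeded 5 × 10^5 cells/well; treated with samples (100 µM) 1 h, then LPS (100 ng/mL) 24 h. MTT (0.25 mg/mL) added for 4 h; formazan read at 540 nm; untreated cells as control.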

[3] = Antiinflammatory activity in mouse RAW264.7 cells assessed as inhibition of LPS-induced TNFalpha production at 50 uM after 24 hrs by ELISA relative to control; format: functional; conditions: RAW264.7, 24 h; summary of the method: as §1
[4] = Antioxidant activity assessed as ferric ion reducing activity by measuring Fe2+ levels using fe3+-TPTZ at 375 ug/ml after 30 mins by FRAP assay; format: functional; summary of the method: as §2
[5] = Antiinflammatory activity in mouse RAW264.7 cells assessed as inhibition of LPS-induced nitric oxide production at 1 uM after 24 hrs by Griess assay relative to control; format: functional; conditions: RAW264.7, 24 h
Summary of the method: (§3)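 RAW264.7 cells (5 × 10^5/mL) pre-treated with samples at 100, 50, 10 or 1 µM, then LPS (100 ng/mL) for 24 h. Nitrite in medium measured by mixing with equal volume Griess reagent (1% sulfanilamide in 5% H3PO4, 0.1% N-naphthyl-ethylenediamine), 10 min at 37 °C, absorbance 540 nm; quantified against NaNO2 standard curve; minocycline as positive control.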

[6] = Antioxidant activity assessed as DPPH radical scavenging activity incubated in dark for 30 mins; format: functional
Summary of the method: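 Samples (0.4 mM stock, 5–40 µL series) and DPPH (2 mM stock, 20 µL) in ethanol, made to 200 µL with ethanol; incubated 30 min in dark at 37 °C; absorbance at 517 nm. Ethanol replaced sample as blank.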

[7] = Antiinflammatory activity in mouse RAW264.7 cells assessed as inhibition of LPS-induced TNFalpha production at 100 uM after 24 hrs by ELISA relative to control; format: functional; conditions: RAW264.7, 24 h; summary of the method: as §1
[8] = Antiinflammatory activity in mouse RAW264.7 cells assessed as inhibition of LPS-induced nitric oxide production after 24 hrs by Griess assay; format: functional, cell-based; conditions: RAW264.7, 24 h; summary of the method: as §3
[9] = Antioxidant activity assessed as ABTS radical scavenging activity after 30 mins; format: functional
Summary of the method: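 ABTS radical generated by 7 mM ABTS plus 2.4 mM potassium persulfate, 12 h dark at room temperature, diluted in ethanol to OD 0.700 at 734 nm. Samples at several concentrations mixed with ABTS+ solution, 30 min at 37 °C, read at 734 nm; ethanol blank; percent scavenging calculated relative to blank.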

[10] = Antioxidant activity assessed as ferric ion reducing activity by measuring Fe2+ levels using fe3+-TPTZ at 3000 ug/ml after 30 mins by FRAP assay; format: functional; summary of the method: as §2
[11] = Antiinflammatory activity in mouse RAW264.7 cells assessed as inhibition of LPS-induced TNFalpha production at 1 uM after 24 hrs by ELISA relative to control; format: functional; conditions: RAW264.7, 24 h; summary of the method: as §1
[12] = Antiinflammatory activity in mouse RAW264.7 cells assessed as inhibition of LPS-induced nitric oxide production at 50 uM after 24 hrs by Griess assay relative to control; format: functional; conditions: RAW264.7, 24 h; summary of the method: as §3
[13] = Antioxidant activity assessed as ferric ion reducing activity by measuring Fe2+ levels using fe3+-TPTZ at 1500 ug/ml after 30 mins by FRAP assay; format: functional; summary of the method: as §2
[14] = Antiinflammatory activity in mouse RAW264.7 cells assessed as inhibition of LPS-induced nitric oxide production at 100 uM after 24 hrs by Griess assay relative to control; format: functional; conditions: RAW264.7, 24 h; summary of the method: as §3
[15] = Antiinflammatory activity in mouse RAW264.7 cells assessed as inhibition of LPS-induced TNFalpha production at 10 uM after 24 hrs by ELISA relative to control; format: functional; conditions: RAW264.7, 24 h; summary of the method: as §1
[16] = Antiinflammatory activity in mouse RAW264.7 cells assessed as inhibition of LPS-induced nitric oxide production at 10 uM after 24 hrs by Griess assay relative to control; format: functional; conditions: RAW264.7, 24 h; summary of the method: as §3

Structure (SMILES): COc1cc(C2Oc3cc([C@H]4Oc5cc(O)cc(O)c5C(=O)[C@@H]4O)ccc3OC2CO)ccc1O (stereo not given in full) [SILIBININ]
- IC50 [1]: 69.2 µM
- inhibition at 50 µM [3]: 47%
- inhibition at 100 µM [7]: 53.8%
- inhibition at 1 µM [11]: 10.3%
- inhibition at 10 µM [15]: 27%

Structure (SMILES): CN(C)c1ccc(O)c2c1C[C@H]1C[C@H]3[C@H](N(C)C)C(O)=C(C(N)=O)C(=O)[C@@]3(O)C(O)=C1C2=O [MINOCYCLINE]
- inhibition at 1 µM [5]: 15.6%
- IC50 [8]: 55.1 µM
- inhibition at 50 µM [12]: 51.8%
- inhibition at 100 µM [14]: 59.7%
- inhibition at 10 µM [16]: 22.7%

Structure (SMILES): CCO[C@H](c1ccc(O[C@@H](CO)[C@@H](O)c2ccc(O)c(OC)c2)c(OC)c1)[C@H](CO)c1ccc(O)c(OC)c1
- IC50 [1]: > 100 µM
- Activity [2]: 65.1 µmol/L
- Activity (Mus musculus): Non-Toxic
- inhibition at 50 µM [3]: 14.2%
- Activity [4]: 33.5 µmol/L
- inhibition at 1 µM [5]: 3.7%
- IC50 [6]: 56.8 µM
- inhibition at 100 µM [7]: 27.7%
- IC50 [8]: 76.3 µM
- IC50 [9]: 7.9 µM
- Activity [10]: 135 µmol/L
- inhibition at 1 µM [11]: 0.4%
- inhibition at 50 µM [12]: 44.1%
- Activity [13]: 108 µmol/L
- inhibition at 100 µM [14]: 55.1%
- inhibition at 10 µM [15]: -1.9%
- inhibition at 10 µM [16]: 15.5%

Structure (SMILES): CCO[C@H](c1ccc(O[C@@H](CO)[C@@H](OC)c2ccc(O)c(OC)c2)c(OC)c1)[C@H](CO)c1ccc(O)c(OC)c1
- IC50 [1]: > 100 µM
- Activity [2]: 66.3 µmol/L
- Activity (Mus musculus): Non-Toxic
- inhibition at 50 µM [3]: 13.2%
- Activity [4]: 34.5 µmol/L
- inhibition at 1 µM [5]: 2.5%
- IC50 [6]: 81.6 µM
- inhibition at 100 µM [7]: 22.5%
- IC50 [8]: 80.5 µM
- IC50 [9]: 6.3 µM
- Activity [10]: 129 µmol/L
- inhibition at 1 µM [11]: 0.2%
- inhibition at 50 µM [12]: 37.2%
- Activity [13]: 99.2 µmol/L
- inhibition at 100 µM [14]: 56.2%
- inhibition at 10 µM [15]: 2.1%
- inhibition at 10 µM [16]: 16.1%

Structure (SMILES): Cc1c(C)c2c(c(C)c1O)CCC(C)(C(=O)O)O2 (stereo not given) [TROLOX]
- Activity [2]: 96.9 µmol/L
- Activity [4]: 51.7 µmol/L
- IC50 [6]: 30.2 µM
- IC50 [9]: 18.2 µM
- Activity [10]: 172 µmol/L
- Activity [13]: 185 µmol/L

Now from value to compound, other results behind:

- IC50 [1]: 84.4 µM
- IC50 [6]: 82.4 µM
- IC50 [8]: > 100 µM
- IC50 [9]: 9.5 µM
Structure (SMILES): COc1cc([C@H](O)[C@@H](CO)Oc2ccc([C@@H](O)[C@H](O)CO)cc2OC)ccc1O
- Activity [2]: 16 µmol/L
- Activity (Mus musculus): Non-Toxic
- inhibition at 50 µM [3]: 32.3%
- Activity [4]: 9.4 µmol/L
- inhibition at 1 µM [5]: -3.6%
- inhibition at 100 µM [7]: 55.6%
- Activity [10]: 55.8 µmol/L
- inhibition at 1 µM [11]: 3.9%
- inhibition at 50 µM [12]: 3.1%
- Activity [13]: 29.4 µmol/L
- inhibition at 100 µM [14]: 6.3%
- inhibition at 10 µM [15]: 26.2%
- inhibition at 10 µM [16]: 1.1%

- IC50 [1]: > 100 µM
- IC50 [6]: 43.6 µM
- IC50 [8]: 97.3 µM
- IC50 [9]: 5.9 µM
Structure (SMILES): COc1cc([C@@H](O)[C@H](CO)Oc2ccc([C@@H](OC)[C@H](CO)c3ccc(O)c(OC)c3)cc2OC)ccc1O
- Activity [2]: 89.5 µmol/L
- Activity (Mus musculus): Non-Toxic
- inhibition at 50 µM [3]: 5.2%
- Activity [4]: 60.8 µmol/L
- inhibition at 1 µM [5]: 7%
- inhibition at 100 µM [7]: 18.4%
- Activity [10]: 116 µmol/L
- inhibition at 1 µM [11]: 1.3%
- inhibition at 50 µM [12]: 34.2%
- Activity [13]: 121 µmol/L
- inhibition at 100 µM [14]: 57.3%
- inhibition at 10 µM [15]: 3.2%
- inhibition at 10 µM [16]: 19.2%

- IC50 [1]: > 100 µM
- IC50 [6]: 68.6 µM
- IC50 [8]: 50.5 µM
- IC50 [9]: 4.4 µM
Structure (SMILES): COc1cc([C@H](O)[C@@H](CO)Oc2ccc([C@@H](O)[C@@H](CO)c3ccc(O)c(OC)c3)cc2OC)ccc1O
- Activity [2]: 42.2 µmol/L
- Activity (Mus musculus): Non-Toxic
- inhibition at 50 µM [3]: 15.1%
- Activity [4]: 29.1 µmol/L
- inhibition at 1 µM [5]: 2.6%
- inhibition at 100 µM [7]: 32.1%
- Activity [10]: 132 µmol/L
- inhibition at 1 µM [11]: 2.2%
- inhibition at 50 µM [12]: 49.2%
- Activity [13]: 89.9 µmol/L
- inhibition at 100 µM [14]: 68.9%
- inhibition at 10 µM [15]: 4.1%
- inhibition at 10 µM [16]: 14.3%

- IC50 [1]: > 100 µM
- IC50 [6]: 114 µM
- IC50 [8]: > 100 µM
- IC50 [9]: 10.7 µM
Structure (SMILES): COc1cc([C@@H](O)[C@H](CO)Oc2c(OC)cc([C@@H](O)[C@H](O)CO)cc2OC)ccc1O
- Activity [2]: 58.1 µmol/L
- Activity (Mus musculus): Non-Toxic
- inhibition at 50 µM [3]: 28.2%
- Activity [4]: 35.9 µmol/L
- inhibition at 1 µM [5]: 0.6%
- inhibition at 100 µM [7]: 47%
- Activity [10]: 119 µmol/L
- inhibition at 1 µM [11]: 5.1%
- inhibition at 50 µM [12]: 2.7%
- Activity [13]: 84.6 µmol/L
- inhibition at 100 µM [14]: 3.4%
- inhibition at 10 µM [15]: 13.7%
- inhibition at 10 µM [16]: 1.3%

- IC50 [1]: 76.1 µM
- IC50 [6]: 109 µM
- IC50 [8]: > 100 µM
- IC50 [9]: 10.8 µM
Structure (SMILES): COc1cc([C@H](OC)[C@@H](CO)Oc2ccc([C@@H](O)[C@H](O)CO)cc2OC)ccc1O
- Activity [2]: 50.5 µmol/L
- Activity (Mus musculus): Non-Toxic
- inhibition at 50 µM [3]: 37.2%
- Activity [4]: 29.9 µmol/L
- inhibition at 1 µM [5]: -1.3%
- inhibition at 100 µM [7]: 57.7%
- Activity [10]: 105 µmol/L
- inhibition at 1 µM [11]: 3.1%
- inhibition at 50 µM [12]: 3.2%
- Activity [13]: 74.1 µmol/L
- inhibition at 100 µM [14]: 7%
- inhibition at 10 µM [15]: 18.9%
- inhibition at 10 µM [16]: -0.5%
